In ChEMBL document CHEMBL1122109, “Monophenolic octahydrobenzo[f]quinolines: central dopamine- and serotonin-receptor stimulating activity” (1982):
Active and inactive are the calls of the source. The rule behind the calls is not given here.

Tests used:
Rattus norvegicus [1] = organism: Rattus norvegicus; assay: ED50 value was measured as dose required to produce a half-maximal reduction of Serotonin (5-HTP) accumulation in striatum of reserpinized rat brain; I is Inactive, no significant effect at doses approximately 40 times the ED50 for Dopa accumulation; format: functional, organism-based
Rattus norvegicus [2] = organism: Rattus norvegicus; assay: Percent reduction of hemispheres in cortex was measured in the brain of reserpinized rats; I is Inactive, no significant effect at doses approximately 40 times the ED50 for Dopa accumulation; format: functional, organism-based
Rattus norvegicus [3] = organism: Rattus norvegicus; assay: ED50 value was measured as dose required to produce a half-maximal reduction of Serotonin (5-HTP) accumulation in limbic area of reserpinized rat brain; I is Inactive, no significant effect at doses approximately 40 times the ED50 for Dopa accumulation; format: functional, organism-based
Rattus norvegicus [4] = organism: Rattus norvegicus; assay: ED50 value was measured as dose required to produce a half-maximal reduction of Dopa accumulation in limbic area of reserpinized rat brain.; format: functional
Rattus norvegicus [5] = organism: Rattus norvegicus; assay: ED50 value was measured as dose required to produce a half-maximal reduction of Dopa accumulation in the striatum of reserpinized rat brain.; format: functional
Rattus norvegicus [6] = organism: Rattus norvegicus; assay: Motor activity was measured in the reserpinized rats as counts/60 min.; format: functional
Procedure, shortened: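 Male Sprague-Dawley rats (200-300 g) received reserpine 10 mg/kg ip 6 h before testing and DL-α-methyl-p-tyrosine methyl ester HCl 250 mg/kg ip 1 h before. Test drug was given sc in the neck: trans derivatives at 1 mg/kg (3100 nmol/kg), cis at 10 mg/kg (31000 nmol/kg), n = 4. Rats were placed singly in motility meters immediately and activity recorded for 60 min; means ± SEM.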

Rattus norvegicus [7] = organism: Rattus norvegicus; assay: Percent reduction of hemispheres in cortex was measured in the brain of reserpinized rats.*: No significant effect at doses approximately 40 times the ED50; I is Inactive, no significant effect at doses approximately 40 times the ED50 for Dopa ac cumulation; format: functional, organism-based
Rattus norvegicus [8] = organism: Rattus norvegicus; assay: ED50 value was measured as dose required to produce a half-maximal reduction of Serotonin (5-HTP) accumulation in limbic area of reserpinized rat brain; I is Inactive, no significant effect at doses approximately 10 times the ED50 for Dopa accumulation; format: functional, organism-based
Rattus norvegicus [9] = organism: Rattus norvegicus; assay: Percent reduction of hemispheres in cortex was measured in the brain of reserpinized rats; I is Inactive, no significant effect at doses approximately 10 times the ED50 for Dopa accumulation; format: functional, organism-based
Rattus norvegicus [10] = assay: ED50 value was measured as dose required to produce a half-maximal reduction of Dopa accumulation in the striatum of reserpinized rat brain; I is Inactive at 2800 nmol/kg; format: functional, organism-based
Rattus norvegicus [11] = organism: Rattus norvegicus; assay: ED50 value was measured as dose required to produce a half-maximal reduction of Serotonin (5-HTP) accumulation in striatum of reserpinized rat brain; I is Inactive, no significant effect at doses approximately 10 times the ED50 for Dopa accumulation; format: functional, organism-based
Rattus norvegicus [12] = assay: ED50 value was measured as dose required to produce a half-maximal reduction of Serotonin (5-HTP) accumulation in striatum of reserpinized rat brain; I is Inactive at 2800 nmol/kg; format: functional, organism-based
Rattus norvegicus [13] = assay: Percent reduction of hemispheres in cortex was measured in the brain of reserpinized rats; I is Inactive at 2800 nmol/kg; format: functional, organism-based
Rattus norvegicus [14] = assay: ED50 value was measured as dose required to produce a half-maximal reduction of Dopa accumulation in limbic area of reserpinized rat brain; I is Inactive at 2800 nmol/kg; format: functional, organism-based
Rattus norvegicus [15] = assay: ED50 value was measured as dose required to produce a half-maximal reduction of Serotonin (5-HTP) accumulation in limbic area of reserpinized rat brain; I is Inactive at 2800 nmol/kg; format: functional, organism-based
Rattus norvegicus [16] = assay: ED50 value was measured as dose required to produce a half-maximal reduction of Dopa accumulation in the striatum of reserpinized rat brain; Maximal reduction of Dopa could not be obtained. 60% reduction from control level at 12500 nmol/Kg; format: functional, organism-based
Rattus norvegicus [17] = assay: ED50 value was measured as dose required to produce a half-maximal reduction of Serotonin (5-HTP) accumulation in striatum of reserpinized rat brain; I is Inactive at 45000 nmol/kg; format: functional, organism-based
Rattus norvegicus [18] = assay: ED50 value was measured as dose required to produce a half-maximal reduction of Dopa accumulation in limbic area of reserpinized rat brain; Maximal reduction of Dopa could not be obtained. 40% reduction from control level at 12500 nmol/Kg; format: functional, organism-based
Rattus norvegicus [19] = assay: Percent reduction of hemispheres in cortex was measured in the brain of reserpinized rats.*: No significant effect at doses approximately 40 times the ED50; IA is Inactive at 45000 nmol/kg; format: functional, organism-based
Rattus norvegicus [20] = assay: ED50 value was measured as dose required to produce a half-maximal reduction of Serotonin (5-HTP) accumulation in limbic area of reserpinized rat brain; I is Inactive at 45000 nmol/kg; format: functional, organism-based
Rattus norvegicus [21] = assay: ED50 value was measured as dose required to produce a half-maximal reduction of Serotonin (5-HTP) accumulation in striatum of reserpinized rat brain; I is Inactive at 11300 nmol/Kg; format: functional, organism-based
Rattus norvegicus [22] = assay: ED50 value was measured as dose required to produce a half-maximal reduction of Serotonin (5-HTP) accumulation in limbic area of reserpinized rat brain; I is Inactive at 11300 nmol/Kg; format: functional, organism-based
Rattus norvegicus [23] = assay: Percent reduction of hemispheres in cortex was measured in the brain of reserpinized rats; I is Inactive at 11300 nmol/Kg; format: functional, organism-based
Rattus norvegicus [24] = organism: Rattus norvegicus; assay: Percent reduction of hemispheres in cortex was measured in the brain of reserpinized rats.*: No significant effect at doses approximately 40 times the ED50; format: functional
Rattus norvegicus [25] = organism: Rattus norvegicus; assay: ED50 value was measured as dose required to produce a half-maximal reduction of Serotonin (5-HTP) accumulation in limbic area of reserpinized rat brain; format: functional
Rattus norvegicus [26] = organism: Rattus norvegicus; assay: ED50 value was measured as dose required to produce a half-maximal reduction of Serotonin (5-HTP) accumulation in striatum of reserpinized rat brain; format: functional
Rattus norvegicus [27] = organism: Rattus norvegicus; assay: ED50 value was measured as dose required to produce a half-maximal reduction of Dopa accumulation in limbic area of reserpinized rat brain; I is Inactive, no significant effect at doses approximately 10 times the ED50 for Dopa accumulation; format: functional, organism-based
Rattus norvegicus [28] = organism: Rattus norvegicus; assay: ED50 value was measured as dose required to produce a half-maximal reduction of Dopa accumulation in the striatum of reserpinized rat brain; I is Inactive, no significant effect at doses approximately 10 times the ED50 for Dopa accumulation; format: functional, organism-based
Rattus norvegicus [29] = assay: ED50 value was measured as dose required to produce a half-maximal reduction of Dopa accumulation in the striatum of reserpinized rat brain; I is Inactive at 500 nmol/kg; format: functional, organism-based
Rattus norvegicus [30] = assay: ED50 value was measured as dose required to produce a half-maximal reduction of Dopa accumulation in limbic area of reserpinized rat brain; I is Inactive at 500 nmol/kg; format: functional, organism-based
Rattus norvegicus [31] = organism: Rattus norvegicus; assay: ED50 value was measured as dose required to produce a half-maximal reduction of Dopa accumulation in limbic area of reserpinized rat brain; I is Inactive, no significant effect at doses approximately 40 times the ED50 for Dopa accumulation; format: functional, organism-based
Rattus norvegicus [32] = organism: Rattus norvegicus; assay: ED50 for 5-HTP in cortex hemispheres was measured in the brain of reserpinized rats.
Rattus norvegicus [33] = organism: Rattus norvegicus; assay: ED50 value was measured as dose required to produce a half-maximal reduction of Dopa accumulation in the striatum of reserpinized rat brain; I is Inactive, no significant effect at doses approximately 40 times the ED50 for Dopa accumulation; format: functional, organism-based
[34] = Rattus norvegicus, Brain, read-out: ED50
[35] = Rattus norvegicus, Striatum, read-out: ED50

In the case of `CCCN1CCCC(c2cccc(O)c2)C1` (configuration not stated), the ED50 (Rattus norvegicus [1]) is reported as “inactive”, the Hemispheres reduction (Rattus norvegicus [2]) is reported as “inactive” and the ED50 (Rattus norvegicus [3]) is reported as “inactive”. For the same compound, the ED50 (Rattus norvegicus [4]; [34]) was 3.6 µmol/kg and the ED50 (Rattus norvegicus [5]; [35]) was 3.6 µmol/kg.
`CCCN(CCC)C1CCc2ccc(O)cc2C1` (configuration not stated) was tested, and the ED50 (Rattus norvegicus [1]) was “inactive”, the Hemispheres reduction (Rattus norvegicus [2]) was “inactive” and the ED50 (Rattus norvegicus [3]) was “inactive”. For the same compound, the ED50 (Rattus norvegicus [4]; [34]) was 0.027 µmol/kg and the ED50 (Rattus norvegicus [5]; [35]) was 0.03 µmol/kg.
In the case of `CCCN(CCC)[C@@H]1CCc2ccc(O)cc2C1`, the ED50 (Rattus norvegicus [4]; [34]) is reported as 0.18 µmol/kg and the ED50 (Rattus norvegicus [5]; [35]) is reported as 0.17 µmol/kg.
With `CCCCN1CCCC2c3cccc(O)c3CCC21` (configuration not stated) the ED50 (Rattus norvegicus [1]) was “inactive”, the Motor activity (Rattus norvegicus [6]) was 418 and the ED50 (Rattus norvegicus [3]) was “inactive”. The Hemispheres reduction (Rattus norvegicus [7]) was “inactive”, the ED50 (Rattus norvegicus [4]; [34]) was 0.08 µmol/kg and the ED50 (Rattus norvegicus [5]; [35]) was 0.07 µmol/kg.
For `CCCN1CCCC2c3ccc(O)cc3CCC21` (configuration not stated), the ED50 (Rattus norvegicus [8]) was “inactive”, the Motor activity (Rattus norvegicus [6]) was 179 and the Hemispheres reduction (Rattus norvegicus [9]) was “inactive”. For the same compound, the ED50 (Rattus norvegicus [10]) was “inactive”, the ED50 (Rattus norvegicus [11]) was “inactive” and the ED50 (Rattus norvegicus [12]) was “inactive”. For the same compound, the Hemispheres reduction (Rattus norvegicus [13]) was “inactive”, the ED50 (Rattus norvegicus [14]) was “inactive” and the ED50 (Rattus norvegicus [4]; [34]) was 0.54 µmol/kg. For the same compound, the ED50 (Rattus norvegicus [5]; [35]) was 0.53 µmol/kg and the ED50 (Rattus norvegicus [15]) was “inactive”.
Compound `CCCN1CCCC2c3cccc(O)c3CCC21` (stereo in doubt; 6) [listing 1 of 2 here] has a Motor activity (Rattus norvegicus [6]) of 17.
For `CCCN1CCCC2c3cccc(O)c3CCC21` (stereo in doubt; 6) [listing 2 of 2 here], the ED50 (Rattus norvegicus [16]) was “Weak activity”, the ED50 (Rattus norvegicus [17]) was “inactive” and the ED50 (Rattus norvegicus [18]) was “Weak activity”. The Hemispheres reduction (Rattus norvegicus [19]) was “inactive” and the ED50 (Rattus norvegicus [20]) was “inactive”.
In the case of `CCCN1CCCC2c3cccc(O)c3CCC21` (stereo in doubt; 7) [listing 1 of 2 here], the Motor activity (Rattus norvegicus [6]) is reported as 327, the ED50 (Rattus norvegicus [4]; [34]) is reported as 0.13 µmol/kg and the ED50 (Rattus norvegicus [5]; [35]) is reported as 0.13 µmol/kg.
`CCCN1CCCC2c3cccc(O)c3CCC21` (stereo in doubt; 7) [listing 2 of 2 here] was tested, and the ED50 (Rattus norvegicus [1]) was “inactive”, the Hemispheres reduction (Rattus norvegicus [2]) was “inactive” and the ED50 (Rattus norvegicus [3]) was “inactive”.
Compound `CCCN1CCCC2c3cc(O)ccc3CCC21` (stereo in doubt; 8) [listing 1 of 2 here] has an ED50 (Rattus norvegicus [4]) of 2000 nM/kg and an ED50 (Rattus norvegicus [5]) of 3400 nM/kg.
`CCCN1CCCC2c3cc(O)ccc3CCC21` (stereo in doubt; 8) [listing 2 of 2 here] was tested, and the ED50 (Rattus norvegicus [21]) was “inactive”, the ED50 (Rattus norvegicus [22]) was “inactive” and the Hemispheres reduction (Rattus norvegicus [23]) was “inactive”.
`CCCN1CCCC2c3cc(O)ccc3CCC21` (stereo in doubt; 9) [listing 1 of 2 here] was tested, and the Motor activity (Rattus norvegicus [6]) was 365, the ED50 (Rattus norvegicus [4]) was 8 nM/kg and the ED50 (Rattus norvegicus [5]) was 12 nM/kg.
For `CCCN1CCCC2c3cc(O)ccc3CCC21` (stereo in doubt; 9) [listing 2 of 2 here], the ED50 (Rattus norvegicus [1]) was “inactive”, the Hemispheres reduction (Rattus norvegicus [2]) was “inactive” and the ED50 (Rattus norvegicus [3]) was “inactive”.
`CCCN1CCCC2c3c(O)cccc3CCC21` (stereo in doubt; 17) [listing 1 of 2 here] was tested, and the Hemispheres reduction (Rattus norvegicus [24]) was 4500, the ED50 (Rattus norvegicus [25]) was 3400 nM/kg and the ED50 (Rattus norvegicus [26]) was 3400 nM/kg.
For `CCCN1CCCC2c3c(O)cccc3CCC21` (stereo in doubt; 17) [listing 2 of 2 here], the ED50 (Rattus norvegicus [27]) was “inactive” and the ED50 (Rattus norvegicus [28]) was “inactive”.
`CCCN1CCCC2c3c(O)cccc3CCC21` (stereo in doubt; 18) [listing 1 of 2 here] showed a Hemispheres reduction (Rattus norvegicus [24]) of 160, an ED50 (Rattus norvegicus [25]) of 230 nM/kg and an ED50 (Rattus norvegicus [26]) of 180 nM/kg.
`CCCN1CCCC2c3c(O)cccc3CCC21` (stereo in doubt; 18) [listing 2 of 2 here] was tested, and the ED50 (Rattus norvegicus [29]) was “inactive” and the ED50 (Rattus norvegicus [30]) was “inactive”.
In the case of `CCCN(CCC)C1CCc2c(O)cccc2C1` (configuration not stated) [5-OH-DPAT], the ED50 (Rattus norvegicus [1]) is reported as “inactive”, the Motor activity (Rattus norvegicus [6]) is reported as 688 and the Hemispheres reduction (Rattus norvegicus [2]) is reported as “inactive”. The ED50 (Rattus norvegicus [3]) was “inactive”, the ED50 (Rattus norvegicus [4]; [34]) was 0.011 µmol/kg and the ED50 (Rattus norvegicus [5]; [35]) was 0.009 µmol/kg.
`CCCN(CCC)C1CCc2cccc(O)c2C1` (configuration not stated) [8-OH-DPAT] was tested, and the ED50 (Rattus norvegicus [25]; [34]) was 0.048 µmol/kg, the ED50 (Rattus norvegicus [31]) was “inactive” and the ED50 (Rattus norvegicus [32]) was 68 nmol/kg. The ED50 (Rattus norvegicus [33]) was “inactive” and the ED50 (Rattus norvegicus [26]; [35]) was 0.045 µmol/kg.
With `CN1CCc2cccc3c2[C@H]1Cc1ccc(O)c(O)c1-3` [APOMORPHINE] the Motor activity (Rattus norvegicus [6]) was 624, the Hemispheres reduction (Rattus norvegicus [2]) was “inactive” and the ED50 (Rattus norvegicus [4]; [34]) was 0.19 µmol/kg. It also gave an ED50 (Rattus norvegicus [5]; [35]) of 0.22 µmol/kg.
